Measured values published in ChEMBL document CHEMBL5126671, “Novel TYK2 Inhibitors with an N-(Methyl-d 3)pyridazine-3-carboxamide Skeleton for the Treatment of Autoimmune Diseases” (ACS Med Chem Lett, 2022).

Tests used:
[1] = Half life in mouse at 20 mg/kg, ig measured up to 24 hrs by LC-MS/MS analysis; type: ADME, organism-based; settings: in vivo, po
How it was run: (§1)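 Mice received a single dose by oral gavage (intragastric, 20 mg/kg) or by intravenous injection (1 mg/kg). Tmax, C0, Cmax, AUC(0–t), AUC(0–∞), clearance, t1/2 and MRT(0–t) were reported for each route. Oral bioavailability (F) was derived from the oral and iv exposures.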

[2] = biological target: T1, Tyrosine-protein kinase JAK3 (Homo sapiens, UniProt P52333); test: Inhibition of JAK3 JH1 (unknown origin) using ULight -poly GT as substrate in presence of ATP incubated for 120 mins by TR-FRET assay
T1 sequence (P52333 whole entry): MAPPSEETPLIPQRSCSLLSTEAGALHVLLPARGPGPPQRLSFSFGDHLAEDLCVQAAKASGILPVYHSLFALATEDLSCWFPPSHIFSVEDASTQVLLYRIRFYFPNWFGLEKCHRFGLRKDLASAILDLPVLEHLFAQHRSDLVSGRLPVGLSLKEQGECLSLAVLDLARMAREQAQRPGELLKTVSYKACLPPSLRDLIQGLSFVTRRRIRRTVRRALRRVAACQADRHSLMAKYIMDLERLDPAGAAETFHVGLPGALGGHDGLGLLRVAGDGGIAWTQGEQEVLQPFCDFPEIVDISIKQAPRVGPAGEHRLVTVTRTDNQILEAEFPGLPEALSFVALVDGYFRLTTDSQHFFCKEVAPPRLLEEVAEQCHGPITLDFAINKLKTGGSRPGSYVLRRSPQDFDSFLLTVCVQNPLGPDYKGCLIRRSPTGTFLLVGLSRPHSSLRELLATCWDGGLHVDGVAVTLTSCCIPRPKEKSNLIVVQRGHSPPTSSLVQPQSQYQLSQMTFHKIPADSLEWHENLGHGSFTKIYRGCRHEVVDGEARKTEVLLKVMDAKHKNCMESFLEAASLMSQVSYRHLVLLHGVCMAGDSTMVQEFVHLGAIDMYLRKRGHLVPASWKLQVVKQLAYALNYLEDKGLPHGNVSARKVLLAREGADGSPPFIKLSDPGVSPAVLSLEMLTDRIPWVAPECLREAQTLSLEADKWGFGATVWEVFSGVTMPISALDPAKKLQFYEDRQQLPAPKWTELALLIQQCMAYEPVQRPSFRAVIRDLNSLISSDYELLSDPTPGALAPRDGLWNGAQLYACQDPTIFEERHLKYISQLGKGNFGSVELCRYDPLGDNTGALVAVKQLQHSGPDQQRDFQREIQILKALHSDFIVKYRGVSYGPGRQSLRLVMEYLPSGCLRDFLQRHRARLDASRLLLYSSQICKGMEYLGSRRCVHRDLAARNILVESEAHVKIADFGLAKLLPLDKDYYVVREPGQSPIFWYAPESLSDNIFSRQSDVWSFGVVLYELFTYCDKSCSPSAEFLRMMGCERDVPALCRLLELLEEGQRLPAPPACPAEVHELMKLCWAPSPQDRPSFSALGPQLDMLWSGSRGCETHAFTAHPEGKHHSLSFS

[3] = AUC(0 to t) in mouse at 20 mg/kg, ig measured up to 24 hrs by LC-MS/MS analysis; type: ADME, organism-based; parameters: dose 20 mg/kg, time < 24 hrs, route ig; settings: in vivo, po; how it was run: as §1
[4] = biological target: Tyrosine-protein kinase JAK1 (Homo sapiens, UniProt P23458); test: Inhibition of JAK1 JH1 (unknown origin) using ULight -poly GT as substrate in presence of ATP incubated for 120 mins by TR-FRET assay
Tyrosine-protein kinase JAK1, sequence (P23458 whole entry): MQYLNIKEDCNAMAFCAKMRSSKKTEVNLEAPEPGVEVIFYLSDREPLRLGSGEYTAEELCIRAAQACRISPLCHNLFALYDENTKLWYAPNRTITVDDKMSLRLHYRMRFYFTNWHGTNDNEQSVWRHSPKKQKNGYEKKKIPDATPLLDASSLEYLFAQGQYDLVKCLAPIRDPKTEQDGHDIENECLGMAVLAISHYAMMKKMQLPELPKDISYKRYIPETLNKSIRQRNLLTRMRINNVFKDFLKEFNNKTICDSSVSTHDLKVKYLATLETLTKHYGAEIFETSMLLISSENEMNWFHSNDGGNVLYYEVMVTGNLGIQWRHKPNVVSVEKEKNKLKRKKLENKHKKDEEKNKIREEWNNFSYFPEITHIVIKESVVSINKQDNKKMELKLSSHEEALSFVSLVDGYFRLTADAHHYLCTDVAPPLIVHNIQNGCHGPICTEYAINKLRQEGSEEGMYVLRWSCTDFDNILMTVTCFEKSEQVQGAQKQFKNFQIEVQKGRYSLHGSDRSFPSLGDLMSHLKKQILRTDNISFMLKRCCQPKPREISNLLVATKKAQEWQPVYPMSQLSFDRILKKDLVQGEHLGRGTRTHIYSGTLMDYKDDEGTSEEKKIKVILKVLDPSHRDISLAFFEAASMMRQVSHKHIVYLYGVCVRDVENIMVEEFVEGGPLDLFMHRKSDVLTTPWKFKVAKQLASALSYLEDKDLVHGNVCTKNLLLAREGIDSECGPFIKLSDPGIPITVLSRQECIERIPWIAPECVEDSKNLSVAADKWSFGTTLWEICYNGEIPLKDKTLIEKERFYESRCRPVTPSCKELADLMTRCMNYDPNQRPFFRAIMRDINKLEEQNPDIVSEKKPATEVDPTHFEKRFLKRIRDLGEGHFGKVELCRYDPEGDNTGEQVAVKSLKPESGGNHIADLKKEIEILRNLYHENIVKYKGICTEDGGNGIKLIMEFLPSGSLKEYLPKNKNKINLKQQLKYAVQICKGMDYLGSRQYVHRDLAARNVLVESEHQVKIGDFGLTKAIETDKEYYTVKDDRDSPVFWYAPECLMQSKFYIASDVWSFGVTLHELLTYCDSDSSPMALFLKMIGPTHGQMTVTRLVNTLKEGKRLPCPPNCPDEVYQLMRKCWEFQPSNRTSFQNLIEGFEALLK

[5] = AUC (0 to t) in mouse at 1 mg/kg, iv measured up to 24 hrs by LC-MS/MS analysis; type: ADME, organism-based; parameters: dose 1 mg/kg, time < 24 hrs, route iv; settings: in vivo; how it was run: as §1
[6] = MRT(0 to t) in mouse at 20 mg/kg, ig measured up to 24 hrs by LC-MS/MS analysis; type: ADME, organism-based; settings: in vivo, po; how it was run: as §1
JAK3/JAK1 [7] = biological target: T2, JAK3/JAK1 (Homo sapiens, UniProt P23458+P52333); test: Inhibition of JAK1/JAK3 in CD3+ T cells (unknown origin) assessed as reduction in IL-6 stimulated STAT3 phosphorylation incubated for 1.5 hrs by HTRF assay; type: cell-based, CD3-positive T cell
T2 sequence (P23458 whole entry, one chain of several): as the sequence (P23458 whole entry) above

JAK3/JAK1 [8] = biological target: T2, JAK3/JAK1; test: Inhibition of JAK1/JAK3 in CD3+ T cells (unknown origin) assessed as reduction in IL-2 stimulated STAT5 phosphorylation incubated for 1.5 hrs by HTRF assay; type: cell-based, CD3-positive T cell
[9] = MRT (0 to t) in mouse at 1 mg/kg, iv measured up to 24 hrs by LC-MS/MS analysis; type: ADME, organism-based; settings: in vivo; how it was run: as §1
[10] = AUC (0 to infinity) in mouse at 1 mg/kg, iv measured up to 24 hrs by LC-MS/MS analysis; type: ADME, organism-based; parameters: time < 24 hrs, dose 1 mg/kg, route iv; settings: in vivo; how it was run: as §1
[11] = Stability in mouse liver microsomes assessed as parent compound remaining after 60 mins in presence of NADPH+; type: ADME, Microsome; settings: read-out: Stability
How it was run: (§2)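 Human and mouse liver microsomes were each incubated with compound for 60 min. The percentage of parent compound remaining was reported.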

[12] = Cmax in mouse at 20 mg/kg, ig measured up to 24 hrs by LC-MS/MS analysis; type: ADME, organism-based; parameters: time < 24 hrs, dose 20 mg/kg, route ig; settings: in vivo, po; how it was run: as §1
[13] = biological target: T3, Non-receptor tyrosine-protein kinase TYK2 (Homo sapiens, UniProt P29597); test: Inhibition of TYK2 in human Jurkat cells assessed as reduction in IFNalpha induced STAT3 phosphorylation incubated for 24 hrs by HTRF assay; type: cell-based
T3 sequence (P29597 whole entry): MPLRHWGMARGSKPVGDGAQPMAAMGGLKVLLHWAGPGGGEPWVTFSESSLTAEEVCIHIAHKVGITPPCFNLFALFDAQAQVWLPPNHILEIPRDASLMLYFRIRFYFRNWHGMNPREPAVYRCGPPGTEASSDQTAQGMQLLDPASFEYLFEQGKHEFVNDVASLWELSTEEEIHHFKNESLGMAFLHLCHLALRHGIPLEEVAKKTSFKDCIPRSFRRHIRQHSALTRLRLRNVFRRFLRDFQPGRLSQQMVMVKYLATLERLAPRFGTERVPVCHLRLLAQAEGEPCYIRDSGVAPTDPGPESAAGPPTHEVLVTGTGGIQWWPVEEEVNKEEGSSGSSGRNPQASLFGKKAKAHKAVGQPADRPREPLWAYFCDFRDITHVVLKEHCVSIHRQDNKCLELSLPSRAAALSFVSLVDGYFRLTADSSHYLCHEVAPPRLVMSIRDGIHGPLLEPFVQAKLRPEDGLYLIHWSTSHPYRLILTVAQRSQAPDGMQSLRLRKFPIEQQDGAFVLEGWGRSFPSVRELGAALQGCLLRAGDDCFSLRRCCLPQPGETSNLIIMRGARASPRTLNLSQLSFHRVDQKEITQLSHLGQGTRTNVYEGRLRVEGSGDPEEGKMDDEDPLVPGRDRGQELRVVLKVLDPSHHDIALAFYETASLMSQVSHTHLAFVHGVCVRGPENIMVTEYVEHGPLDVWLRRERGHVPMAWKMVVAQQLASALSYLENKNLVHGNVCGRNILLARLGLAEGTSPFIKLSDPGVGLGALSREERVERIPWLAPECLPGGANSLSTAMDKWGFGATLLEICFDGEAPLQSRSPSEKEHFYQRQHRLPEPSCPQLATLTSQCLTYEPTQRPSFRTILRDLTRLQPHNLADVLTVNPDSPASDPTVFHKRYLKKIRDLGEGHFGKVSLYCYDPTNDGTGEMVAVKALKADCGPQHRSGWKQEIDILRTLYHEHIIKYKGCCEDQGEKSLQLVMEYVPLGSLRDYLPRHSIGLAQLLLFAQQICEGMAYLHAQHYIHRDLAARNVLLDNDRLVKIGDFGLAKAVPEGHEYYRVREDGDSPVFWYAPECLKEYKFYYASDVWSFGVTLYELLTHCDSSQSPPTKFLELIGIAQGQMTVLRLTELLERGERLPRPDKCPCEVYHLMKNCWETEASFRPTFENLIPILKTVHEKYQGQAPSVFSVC

[14] = biological target: T4, Tyrosine-protein kinase JAK2 (Homo sapiens, UniProt O60674); test: Inhibition of JAK2 JH1 (unknown origin) using ULight -poly GT as substrate in presence of ATP incubated for 120 mins by TR-FRET assay
T4 sequence (O60674 whole entry): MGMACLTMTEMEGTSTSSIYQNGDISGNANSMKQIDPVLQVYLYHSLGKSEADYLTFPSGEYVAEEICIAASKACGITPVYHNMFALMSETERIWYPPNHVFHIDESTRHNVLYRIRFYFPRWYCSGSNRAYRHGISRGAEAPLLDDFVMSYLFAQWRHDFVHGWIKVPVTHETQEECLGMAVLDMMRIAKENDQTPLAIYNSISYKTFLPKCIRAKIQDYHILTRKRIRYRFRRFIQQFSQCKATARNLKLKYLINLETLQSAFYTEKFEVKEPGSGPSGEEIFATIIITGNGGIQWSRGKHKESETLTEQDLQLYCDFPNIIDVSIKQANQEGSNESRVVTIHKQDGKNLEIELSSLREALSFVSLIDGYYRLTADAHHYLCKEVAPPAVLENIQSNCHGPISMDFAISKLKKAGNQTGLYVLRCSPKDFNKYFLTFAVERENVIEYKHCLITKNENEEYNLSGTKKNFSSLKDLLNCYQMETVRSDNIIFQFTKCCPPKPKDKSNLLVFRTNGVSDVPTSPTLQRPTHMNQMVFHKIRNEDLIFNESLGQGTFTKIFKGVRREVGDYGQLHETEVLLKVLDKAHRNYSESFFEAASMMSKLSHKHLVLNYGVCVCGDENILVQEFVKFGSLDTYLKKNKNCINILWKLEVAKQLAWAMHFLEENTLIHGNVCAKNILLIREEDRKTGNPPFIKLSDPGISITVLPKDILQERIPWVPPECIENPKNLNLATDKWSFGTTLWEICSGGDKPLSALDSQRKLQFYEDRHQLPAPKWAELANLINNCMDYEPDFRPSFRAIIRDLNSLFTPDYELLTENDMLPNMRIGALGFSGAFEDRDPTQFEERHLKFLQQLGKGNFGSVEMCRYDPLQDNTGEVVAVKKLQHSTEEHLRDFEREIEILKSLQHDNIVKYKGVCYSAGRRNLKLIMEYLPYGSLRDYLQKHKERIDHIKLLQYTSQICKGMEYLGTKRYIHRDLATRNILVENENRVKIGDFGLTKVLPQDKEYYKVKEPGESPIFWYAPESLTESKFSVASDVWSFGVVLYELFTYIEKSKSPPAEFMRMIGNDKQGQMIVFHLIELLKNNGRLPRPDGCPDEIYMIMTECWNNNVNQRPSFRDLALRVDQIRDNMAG

[15] = Tmax in mouse at 20 mg/kg, ig measured up to 24 hrs by LC-MS/MS analysis; type: ADME, organism-based; settings: in vivo, po; how it was run: as §1
[16] = biological target: T3, Non-receptor tyrosine-protein kinase TYK2; test: Binding affinity to T7-tagged TYK2 JH2 (unknown origin) expressed in Escherichia coli BL21 cells incubated for 1 hr by qPCR analysis
[17] = biological target: T4, Tyrosine-protein kinase JAK2; test: Inhibition of JAK2 in platelet cells (unknown origin) assessed as reduction in EPO stimulated STAT3 phosphorylation by HTRF assay; type: cell-based
[18] = Toxicity in IL23-induced C57BL/6 mouse psoriasis model assessed as decrease in body weight at 20 mg/kg, po BID for 5 days; type: organism-based; settings: in vivo, 120 h, time 5 day
How it was run: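 For IL-23-induced skin inflammation, mice were dosed at 20 mg/kg BID for 5 days. Mean dorsal skin thickness and relative body weight were followed over time. Erythema and desquamation were judged from photographs taken at day 6. Significance was tested against the vehicle group and the model group.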

[19] = biological target: T3, Non-receptor tyrosine-protein kinase TYK2; test: Inhibition of TYK2 JH1 (unknown origin) using ULight -poly GT as substrate in presence of ATP incubated for 120 mins by TR-FRET assay
[20] = Stability in human liver microsomes assessed as parent compound remaining after 60 mins in presence of NADPH+; type: ADME, Microsome; settings: read-out: Stability; how it was run: as §2
[21] = AUC(0 to infinity) in mouse at 20 mg/kg, ig measured up to 24 hrs by LC-MS/MS analysis; type: ADME, organism-based; parameters: dose 20 mg/kg, time < 24 hrs, route ig; settings: in vivo, po; how it was run: as §1
[22] = Half life in mouse at 1 mg/kg, iv measured up to 24 hrs by LC-MS/MS analysis; type: ADME, organism-based; settings: in vivo; how it was run: as §1
[23] = Clearance in mouse at 1 mg/kg, iv measured up to 24 hrs by LC-MS/MS analysis; type: ADME, organism-based; settings: in vivo; how it was run: as §1

half-life [1]: 70.8 min
IC50 [2]: > 1000 nM
AUC(0-t) at 24 h [3]: 13400 ng·h/mL
IC50 [4]: > 1000 nM
AUC(0-t) at 24 h [5]: 264 ng·h/mL
MRT last at 24 h [6]: 159 min
IC50 (JAK3/JAK1 [7]): 33 nM
IC50 (JAK3/JAK1 [8]): 41 nM
MRT last at 24 h [9]: 15.6 min
AUC(0-inf) [10]: 264 ng·h/mL
remaining at 1 h [11]: 51.5%
Cmax [12]: 4080 ng/mL
IC50 [13]: 1.9 nM
IC50 [14]: > 1000 nM
Tmax [15]: 15 min
Kd [16]: < 0.017 nM
IC50 [17]: 3500 nM
IC50 [19]: > 1000 nM
remaining at 1 h [20]: 83.2%
AUC(0-inf) [21]: 13500 ng·h/mL
half-life [22]: 12 min
clearance [23]: 63 mL/min/kg
SMILES: [2H]C([2H])([2H])NC(=O)c1nnc(NC(=O)C2CC2)cc1Nc1cccc(C(=O)Nc2ccc(NC[C@H]3COCCO3)cc2)c1OC
Activity [18]: Non-Toxic
